Source: ChEMBL document CHEMBL5236549, “Discovery of 2-Sulfinyl-Diazabicyclooctane Derivatives, Potential Oral β-Lactamase Inhibitors for Infections Caused by Serine β-Lactamase-Producing Enterobacterales” (J Med Chem, 2021)

Tests used:
[1] = Inhibition of bacterial beta-lactamase CMY-2 using nitrocefin as substrate incubated for 20 mins; parameters: species or system Bacteria
Summary of the method: (§1)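 Nitrocefin hydrolysis read by absorbance. Enzyme titrated to give about 0.2 absorbance change over the no-enzyme control. Enzyme added to nitrocefin (final 50 μg/mL) plus inhibitor, no preincubation, read after 20 min at 35 °C. IC50 is 50% reduction of hydrolysis. N = 1.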

[2] = Stability in rat serum assessed as compound remaining at 5 micromol/L incubated for 30 mins by LC-MS/MS analysis; format: ADME, cell-free; settings: dose 5 µmol/L, read-out: Stability
Summary of the method: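 Pooled rat serum incubated with 5 μmol/L compound for 30 min at 37 °C, in duplicate; aliquot mixed with methanol, centrifuged, supernatant analysed by LC/MS/MS for % remaining.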

[3] = Stability of the compound in phosphate buffer at pH 7.0 assessed as parent compound remaining at 40 degreeC measured after 16 hrs; format: physicochemical; settings: read-out: Stability
Summary of the method: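 Compound held in pH 7.0 phosphate buffer at 40 °C for 16 h; amount remaining reported as %.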

[4] = Inhibition of bacterial beta-lactamase OXA-48 using nitrocefin as substrate incubated for 20 mins; parameters: species or system Bacteria; summary of the method: as §1
Escherichia coli [5] = experiment: Antibacterial activity against Escherichia coli ATCC SR34100 assessed as reduction in bacterial growth by measuring minimum […] concentration incubated for 16 to 24 hrs by CLSI based two-fold serial dilution method; format: functional; settings: time 16-24 hrs
Summary of the method: (§2)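 MPC₁ by broth microdilution: twofold serial dilutions of inhibitor in cation-adjusted Mueller Hinton broth containing ceftibuten at 1 μg/mL. Inoculum about 5 × 10⁴ cfu/well final, set from OD625. Incubation at 35 °C for 16−20 h. […] N = 1.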

Escherichia coli [6] = experiment: Antibacterial activity against Escherichia coli ATCC SR09613 assessed as reduction in bacterial growth by measuring minimum […] concentration incubated for 16 to 24 hrs by CLSI based two-fold serial dilution method; format: functional; settings: time 16-24 hrs; summary of the method: as §2
Klebsiella pneumoniae [7] = experiment: Antibacterial activity against Klebsiella pneumoniae SR100758 assessed as inhibition of bacterial growth incubated for 16 to 24 hrs by CLSI based two-fold serial dilution method; format: functional; settings: time 16-24 hrs
Summary of the method: (§3)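 CLSI broth microdilution in cation-adjusted Mueller Hinton broth, twofold serial dilutions, about 5 × 10⁴ cfu/well from OD625, 35 °C for 16−20 h. MIC is the lowest concentration with no visible growth.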

Klebsiella pneumoniae [8] = experiment: Antibacterial activity against Klebsiella pneumoniae SR200263 assessed as inhibition of bacterial growth incubated for 16 to 24 hrs by CLSI based two-fold serial dilution method; format: functional; settings: time 16-24 hrs; summary of the method: as §3
Klebsiella pneumoniae [9] = experiment: Antibacterial activity against Klebsiella pneumoniae SR200487 assessed as inhibition of bacterial growth incubated for 16 to 24 hrs by CLSI based two-fold serial dilution method; format: functional; settings: time 16-24 hrs; summary of the method: as §3
Klebsiella pneumoniae [10] = experiment: Antibacterial activity against Klebsiella pneumoniae SR100758 assessed as reduction in bacterial growth by measuring minimum […] concentration incubated for 16 to 24 hrs by CLSI based two-fold serial dilution method; format: functional; settings: time 16-24 hrs
Summary of the method: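 Inhibitor twofold serially diluted in cation-adjusted Mueller Hinton broth containing ceftibuten 1 μg/mL. About 5 × 10⁴ cfu/well, 35 °C for 16−20 h. […] N = 1.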

[11] = AUC in mouse at 10 mg/kg,iv by LC/MS/MS analysis; format: ADME, organism-based; parameters: dose 10 mg/kg, route iv; settings: in vivo
Summary of the method: (§4)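 Plasma of the parent acid measured by LC/MS/MS (methanol precipitation, positive ESI, external standard); oral values follow prodrug dosing (rat fed, dog and monkey fasted). AUC from 0 h to last time point by linear trapezoid; F from oral AUC versus iv AUC of the parent. N = 2 (rat, dog), N = 3 (monkey, mouse).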

[12] = Total clearance in mouse at 10 mg/kg,iv by LC/MS/MS analysis; format: ADME, organism-based; settings: in vivo
Summary of the method: (§5)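 Intravenous dosing (mouse 10, rat 1, dog 5, monkey 5 mg/kg); plasma quantified by LC/MS/MS after methanol precipitation with external standard; AUC by linear trapezoidal approximation; CLtot = dose/AUC.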

[13] = AUC in rat at 1 mg/kg,iv by LC/MS/MS analysis; format: ADME, organism-based; parameters: dose 1 mg/kg, route iv; settings: in vivo; summary of the method: as §4
[14] = Total clearance in rat at 1 mg/kg,iv by LC/MS/MS analysis; format: ADME, organism-based; settings: in vivo; summary of the method: as §5
[15] = Half life in dog at 5 mg/kg,iv by LC/MS/MS analysis; format: ADME, organism-based, Canis lupus familiaris; settings: in vivo
Summary of the method: (§6)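 After iv dosing, T1/2 taken as ln 2/kel, with kel from the slope of the log concentration–time profile. Plasma levels measured by LC/MS/MS with an external standard.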

[16] = Total clearance in dog at 5 mg/kg,iv by LC/MS/MS analysis; format: ADME, organism-based, Canis lupus familiaris; settings: in vivo; summary of the method: as §5
[17] = AUC in monkey at 5 mg/kg,iv by LC/MS/MS analysis; format: ADME, organism-based, Macaca mulatta; parameters: dose 5 mg/kg, route iv; settings: rhesus monkey, in vivo; summary of the method: as §4
[18] = Half life in monkey at 5 mg/kg,iv by LC/MS/MS analysis; format: ADME, organism-based, Macaca mulatta; settings: rhesus monkey, in vivo; summary of the method: as §6
Enterobacter cloacae [19] = experiment: Antibacterial activity against Enterobacter cloacae SR36276 assessed as inhibition of bacterial growth incubated for 16 to 20 hrs by CLSI based two-fold serial dilution method
Escherichia coli [20] = experiment: Antibacterial activity against Escherichia coli ATCC SR34100 assessed as inhibition of bacterial growth incubated for 16 to 20 hrs by CLSI based two-fold serial dilution method
Klebsiella pneumoniae [21] = experiment: Antibacterial activity against Klebsiella pneumoniae SR09635 assessed as inhibition of bacterial growth incubated for 16 to 20 hrs by CLSI based two-fold serial dilution method
Klebsiella pneumoniae [22] = experiment: Antibacterial activity against Klebsiella pneumoniae SR201325 assessed as inhibition of bacterial growth incubated for 16 to 20 hrs by CLSI based two-fold serial dilution method
Klebsiella pneumoniae [23] = experiment: Antibacterial activity against Klebsiella pneumoniae ATCC BAA1705 assessed as inhibition of bacterial growth incubated for 16 to 20 hrs by CLSI based two-fold serial dilution method
Klebsiella pneumoniae [24] = experiment: Antibacterial activity against Klebsiella pneumoniae ATCC SR201218 assessed as inhibition of bacterial growth incubated for 16 to 20 hrs by CLSI based two-fold serial dilution method
Enterobacter cloacae [25] = experiment: Antibacterial activity against Enterobacter cloacae SR36276 assessed as reduction in bacterial growth by measuring minimum […] concentration incubated for 16 to 20 hrs by CLSI based two-fold serial dilution method; settings: time 16-20 hrs
Klebsiella pneumoniae [26] = experiment: Antibacterial activity against Klebsiella pneumoniae SR09603 assessed as reduction in bacterial growth by measuring minimum […] concentration incubated for 16 to 20 hrs by CLSI based two-fold serial dilution method; settings: time 16-20 hrs
Klebsiella pneumoniae [27] = experiment: Antibacterial activity against Klebsiella pneumoniae SR200487 assessed as reduction in bacterial growth by measuring minimum […] concentration incubated for 16 to 20 hrs by CLSI based two-fold serial dilution method; settings: time 16-20 hrs
Klebsiella pneumoniae [28] = experiment: Antibacterial activity against Klebsiella pneumoniae ATCC BAA1705 assessed as reduction in bacterial growth by measuring minimum potentiating concentration incubated for 16 to 20 hrs by CLSI based two-fold serial dilution method; settings: time 16-20 hrs

- IC50 [1]: 28 nM
- remaining at 0.5 h, 5 µM [2]: 85%
- remaining at 16 h [3]: 95%
- IC50 [4]: 443 nM
- MIC (Klebsiella pneumoniae [7]): > 32 µg/mL
- MIC (Klebsiella pneumoniae [8]): 32 µg/mL
- MIC (Klebsiella pneumoniae [9]): > 32 µg/mL
- AUC [11]: 4920 ng·h/mL
- clearance [12]: 34.7 mL/min/kg
- AUC [13]: 620 ng·h/mL
- clearance [14]: 27 mL/min/kg
- half-life [15]: 54 min
- clearance [16]: 4.3 mL/min/kg
- AUC [17]: 13800 ng·h/mL
- half-life [18]: 30 min
- MIC (Enterobacter cloacae [19]): > 32 µg/mL
- MIC (Escherichia coli [20]): 32 µg/mL
- MIC (Klebsiella pneumoniae [21]): 32 µg/mL
- MIC (Klebsiella pneumoniae [22]): > 32 µg/mL
- MIC (Klebsiella pneumoniae [23]): 32 µg/mL
- MIC (Klebsiella pneumoniae [24]): > 32 µg/mL
SMILES: C[S@@+]([O-])[C@@H]1CC[C@@H]2CN1C(=O)N2O[C@H](F)C(=O)[O-].[Na+]
- MPC (Escherichia coli [5]): 0.125 µg/mL
- MPC (Escherichia coli [6]): 0.125 µg/mL
- MPC (Klebsiella pneumoniae [10]): 0.25 µg/mL
- MPC (Enterobacter cloacae [25]): 2 µg/mL
- MPC (Klebsiella pneumoniae [26]): 0.125 µg/mL
- MPC (Klebsiella pneumoniae [27]): 0.5 µg/mL
- MPC (Klebsiella pneumoniae [28]): 0.063 µg/mL
